Assay [1] has as its system Canis familiaris. Description: Antiarrhythmic property Heart rate (drug free) is compared to Lidocaine using doses (3 and 6 mg/kg). Type of assay: functional, Canis lupus familiaris. Put shortly: (§1)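 Mongrel dogs (~12–25 kg), 1–4 days after coronary occlusion leaving a surviving epicardial rim, anesthetized with sodium pentobarbital (~30 mg/kg). 12-lead ECG monitored throughout. Agent given iv at 3 and 6 mg/kg. Parameters recorded before (drug free) and after dosing. Programmed electrical stimulation tested SVT inducibility (≥250 beats/min, ≥30 s) at baseline, ~2–5 min after each dose, and at 30 min.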

The subject of assay [2] is Canis familiaris. Description: (§2) Antiarrhythmic property Nonsustained ventricular tachycardia is compared to lidocaine(2) using dose of (3 and 6 mg/kg). The format is functional, Canis lupus familiaris, Heart. Put shortly: as §1
For assay [3], the system named is Canis familiaris. The experiment in a line: Antiarrhythmic property His-Purkinje conduction time(drug free) is compared to lidocaine(2) using doses(3 and 6 mg/kg) measures. Type of assay: functional, Canis lupus familiaris, His-Purkinje system. Put shortly:
as §1

Assay [4] deals with Canis familiaris. The experiment in a line: Antiarrhythmic property His-Purkinje conduction time(post drug) is compared to lidocaine(2) using doses(3 and 6 mg/kg) measures. The format is functional, Canis lupus familiaris, His-Purkinje system. An outline of the steps:
as §1

Assay [5] relates to Canis familiaris. Description: Antiarrhythmic property Mean blood pressure (drug free) is compared to Lidocaine using doses(3 and 6 mg/kg). The format is functional, Canis lupus familiaris. Put shortly:
as §1

The subject of assay [6] is Canis familiaris. Description: Antiarrhythmic property Heart rate (post drug) is compared to Lidocaine using doses(3 and 6 mg/kg). system. The format is functional, Canis lupus familiaris. Put shortly:
as §1

Assay [7] deals with Canis familiaris. The experiment in a line: Antiarrhythmic property Mean blood pressure(post drug) is compared to Lidocaine using doses(3 and 6 mg/kg). Type of assay: functional, Canis lupus familiaris. An outline of the steps:
as §1

Assay [8] relates to Canis familiaris. The experiment in a line: Tested for antiarrhythmic property by measuring ability to decrease heart rate (drug free) is compared to Lidocaine using doses (3 and 6 mg/kg). Type of assay: functional, Canis lupus familiaris. An outline of the steps: (§3)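 Mongrel dogs (about 12–25 kg), 1–4 days after coronary occlusion infarction, under sodium pentobarbital (~30 mg/kg) with 12-lead ECG monitoring. Agents and lidocaine were given iv at 3 and 6 mg/kg. Programmed ventricular stimulation was applied at baseline, about 2–5 min after each dose, and at 30 min. SVT was defined as ≥250 beats/min lasting ≥30 s. Pre means drug-free; post means after dosing.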

Assay [9] relates to Canis familiaris. Description: Tested for antiarrhythmic property by measuring ability to decrease Mean blood pressure (drug free) is compared to Lidocaine using doses(3 and 6 mg/kg). The format is functional, Canis lupus familiaris. Put shortly: as §3
Assay [10] deals with Canis familiaris. The description is as §2. Type of assay: functional, Canis lupus familiaris, Heart. An outline of the steps:
as §3
This is another data set of the same source.

Assay [11] has as its system Canis familiaris. The experiment in a line: Tested for antiarrhythmic property by measuring ability to decrease heart rate (post drug) is compared to Lidocaine using doses (3 and 6 mg/kg). Type of assay: functional, Canis lupus familiaris. Put shortly: as §3
The subject of assay [12] is Canis familiaris. Description: Tested for antiarrhythmic property by measuring ability to decrease Mean blood pressure(post drug) is compared to Lidocaine using doses(3 and 6 mg/kg). Type of assay: functional, Canis lupus familiaris. An outline of the steps: as §3
Assay [13] has as its system Canis familiaris. The experiment in a line: (§4) Antiarrhythmic property Nonsustained ventricular tachycardia is compared to lidocaine(2) using doses(3 and 6 mg/kg). The format is functional, Canis lupus familiaris, Heart. Put shortly:
as §3

Assay [14] has as its system Canis familiaris. Description: (§5) Antiarrhythmic property His-Purkinje conduction time(post drug) is compared to lidocaine(2) using doses(3 and 6 mg/kg). The format is functional, Canis lupus familiaris, His-Purkinje system. Put shortly: as §3
Assay [15] deals with Canis familiaris. Description: (§6) Antiarrhythmic property ventricular effective refractory period(drug free) is compared to lidocaine(2) using doses(3 and 6 mg/kg). Type of assay: functional, Canis lupus familiaris, Heart. Put shortly:
as §3

Assay [16] relates to Canis familiaris. Description: Tested for antiarrhythmic property by measuring ability to decrease heart rate(drug free) is compared to Lidocaine using doses (3 and 6 mg/kg). The format is functional, Canis lupus familiaris. Put shortly:
as §3

The subject of assay [17] is Canis familiaris. The experiment in a line: Antiarrhythmic properties are compared to lidocaine(2) using doses(3 and 6 mg/kg). Time required for the ventricular myocardium to undergo depolarization and repolarization ((post drug). Type of assay: functional, Canis lupus familiaris. An outline of the steps:
as §3

For assay [18], the system named is Canis familiaris. Described as §5. The format is functional, Canis lupus familiaris, His-Purkinje system. An outline of the steps:
as §3
This is another data set of the same source.

The test system of assay [19] is Canis familiaris. The experiment in a line: Antiarrhythmic property ventricular effective refractory period(post drug) is compared to lidocaine(2) using doses(3 and 6 mg/kg). The format is functional, Canis lupus familiaris, Heart. An outline of the steps: as §3
The subject of assay [20] is Canis familiaris. Description: Antiarrhythmic properties are compared to lidocaine(2) using doses(3 and 6 mg/kg). Time required for the ventricular myocardium to undergo depolarization and repolarization (drug free). The format is functional, Canis lupus familiaris. An outline of the steps: as §3
Assay [21] relates to Canis familiaris. The experiment in a line: Tested for antiarrhythmic property by measuring ability to decrease heart rate(post drug) is compared to Lidocaine using doses(3 and 6 mg/kg). Type of assay: functional, Canis lupus familiaris. An outline of the steps:
as §3

The subject of assay [22] is Canis familiaris. The description is as §6. The format is functional, Canis lupus familiaris, Heart. An outline of the steps:
as §1
This is another data set of the same source.

Assay [23] has as its system Canis familiaris. Described as §4. The format is functional, Canis lupus familiaris, Heart. Put shortly: as §1
The source holds these as a separate data set.

Assay [24] deals with Canis familiaris. Description: Antiarrhythmic properties are compared to lidocaine(2) using doses(3 and 6 mg/kg) measures His-Purkinje conduction time(drug free). The format is functional, Canis lupus familiaris, His-Purkinje system. An outline of the steps: as §1

As to `Cl.c1ccc(CN2CC3CSCC(C3)C2)cc1`, the HR in the assay with Canis familiaris [1] is recorded as 162 beats min-1; in the assay with Canis familiaris [6], 165 beats min-1. For the same compound, in the assay on Canis familiaris [2], the NSVT turned out to be 3 mg/kg. The figures for the HV interval with Canis familiaris [3] and in the assay with Canis familiaris [4] were 30 ms and 35 ms, respectively. Further, the values for the MBP with Canis familiaris [5] and in the assay on Canis familiaris [7] were 99 mmHg and 105 mmHg, respectively.
On to `CC(C)N1CC2CC(CN(C(=O)c3ccc(NS(C)(=O)=O)cc3)C2)C1`, for which the HR in the assay on Canis familiaris [8] and with Canis familiaris [11] was 150 beats min-1 each time. The results for the MBP in the assay on Canis familiaris [9] and in the assay with Canis familiaris [12] were 70 mmHg and 50 mmHg, respectively. Moreover, the NSVT with Canis familiaris [10] is 6 mg/kg.
Consider `c1ccc(CN2CC3CC(C2)CN(CC2CC2)C3)cc1`, for which the NSVT in the assay with Canis familiaris [13] worked out at 3 mg/kg. The MBP was found to be 130 mmHg with Canis familiaris [9] and 37 mmHg in the assay on Canis familiaris [12]. In addition, the HV interval in the assay on Canis familiaris [14] and in the assay on Canis familiaris [18] was 50 ms throughout. Besides, the values for the VERP in the assay with Canis familiaris [15] and with Canis familiaris [19] were 160 ms and 230 ms, respectively. The HR with Canis familiaris [16] came to 130 beats min-1; in the assay with Canis familiaris [21] it was 110 beats min-1. Besides, the QT with Canis familiaris [17] came out at 260 ms; in the assay with Canis familiaris [20] it was 220 ms.
As for `c1ccc(CN2CC3CSCC(C3)C2)cc1`, the HR in the assay on Canis familiaris [1] and with Canis familiaris [6] was 162 beats min-1 in each case. For the same compound, the HV interval came out at 40 ms with Canis familiaris [14] and 30 ms in the assay on Canis familiaris [24]. The VERP was determined as 142 ms with Canis familiaris [22] and 163 ms in the assay with Canis familiaris [23]. Further, in the assay with Canis familiaris [23], the NSVT stood at 3 mg/kg. The MBP in the assay with Canis familiaris [5] worked out at 98 mmHg; with Canis familiaris [7], 120 mmHg.

The values are drawn from ChEMBL document CHEMBL1129356, “Novel 3,7-diheterabicyclo[3.3.1]nonanes that possess predominant class III antiarrhythmic activity in 1-4 day post infarction dog models: X-ray diffraction analysis of 3-[4-(1H-imidazol-1-yl)benzoyl]-7-isopropyl-3,7-diazabicyclo[3.3.1]nona ne dihydroperchlorate” (1996).
